Bioassay records (PubChem)
Ins promoter up: MIN6 insulin promoter up-regulation; hit rate 0.3% among 190,000; z-score at 5 µM; MIN6 insulin promoter-GFP reporter, high-content imaging; hits give high values;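 active = z-score above 3 at 5 µM with at least 500 cells counted in the well; inconclusive = wells under 500 cells, flagged as cytotoxic or low count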
Rad51 HR inh: blocks human Rad51 in homologous recombination | Q06609 | hRad51 DNA strand exchange, fluorescence dequenching | inhibition, % at 10 µM | hit rate 0.085% among 200,000 | AID 1385;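 active = inhibition above 40% at the single screening dose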;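 note: 0% = DMSO control wells and 100% = blanks with heterologous ssDNA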
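System: hRad51 filaments on single-stranded DNA; reagent: Fluorescein- and BHQ1-tagged 47-mer duplex; compound dosing: one concentration, 10 µM final; timing: filaments 15 min 37 °C, then compound 30 min; measured by: fluorescein emission 520 nm, excitation 485 nm; benchmarks: per-plate controls and blanks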
Cl transport mod: modulators of human KCC2 chloride dependent transport; KCC2 cells, thallium flux FluoZin-2 fluorescence; hit rate 2.2% among 190,000; Q9H2X9; B-score of Tl+ flux slope (higher = more flux/activation; lower = inhibition) at 10 µM;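 active = thallium flux slope and its plate-corrected score both differing from the plate sample mean at a set confidence after two filtering rounds, in either direction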;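 note: slope of fluorescence scaled to starting intensity during 10 to 20 s after thallium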
SKKanGAS inh: inhibitors of SKKanGAS S. pyogenes growth in kanamycin (SK-promoter or general growth effect). BacTiter-Glo, 6 h. inhibition, % at 7.5 µM. hit rate 1.3% among 300,000;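 active = mean replicate score, as percent of positive control median, at least 50; inconclusive = mean below 50 but one replicate at or above 50; inactive = mean and every replicate below 50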;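 note: strain carries kanamycin resistance gene driven by streptokinase promoter and grows in 40 µg/ml kanamycin; loss of luminescence reflects streptokinase promoter inhibition or plain growth inhibition; 0% = median of DMSO wells and 100% = positive control at its reference dose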
Autophagy HCS: autophagy modulation, high-content screen; hit rate 0.98% among 190,000; MEF GFP-LC3 puncta imaging; test concentration mostly 10 µM; calls only at 10 µM (by protocol);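 active = percentage of spot-positive cells more than 3 SD above its plate mean, without a fluorescence outlier flag or 80% toxicity; inconclusive = no clear call, values can overlap the other calls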;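 note: spot-positive cell cutoff set from DMSO-treated cells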
WT yeast gro inh: growth inhibition of WT yeast, mitochondrial fusion screen | mitochondrial fusion phenotypic screen, WT strain | inhibition, % at 10 µM | AID 1362 | hit rate 2.1% among 190,000; in the data active = inhibition above about 58%; tested in S. cerevisiae
KCC2 secondary: KCC2 (human) modulation, secondary assay; shares compounds with Cl transport mod; HEK293-KCC2, thallium flux, FluoZin2 fluorescence; hits give high values; normalised thallium flux (F/F0 slope) at 10 µM; hit rate 15% among 3,700; AID 1713;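 active = thallium flux slope above the same plate's solvent-only control mean plus 3 SD; inconclusive = the two replicate wells disagree; inactive = no significant difference from solvent-only control wells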
KCC2 bumet counter: bumetanide-insensitive thallium flux in KCC2 cells with ouabain, counter-screen; hit rate 49% among 3,700; shares compounds with Cl transport mod; HEK293-KCC2 + bumetanide/ouabain, thallium flux FluoZin2; hits give high values; AID 1714; normalized thallium flux at 10 µM;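 active = thallium entry rate above the same plate's blocked-transporter control wells by more than 3 SD; inconclusive = the two repeat wells disagree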;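 note: raw slope of fluorescence over initial fluorescence between 10 and 20 s after thallium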
KCC2 sec2: confirmation of human KCC2 transport modulators; shares compounds with Cl transport mod; HEK293-KCC2, thallium flux FluoZin2 fluorescence; actives lie on both sides; F/F0 rise rate, 10–20 s post-thallium; normalized thallium flux at 10 µM; hit rate 23% among 3,700; AID 1715;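 active = thallium flux slope more than 3 SD above or below the plate's solvent-only control mean, mostly below; inconclusive = the two repeat wells disagreed; inactive = no significant shift from solvent-only controls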;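 note: raw slope with 0.1% DMSO as baseline and bumetanide as block control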
HEK293 Tl flux: acts in parental HEK cells, KCC2 counter-screen | shares compounds with Cl transport mod | HEK293 parental cells, thallium flux FluoZin2, ouabain; baseline-ratio fluorescence slope, 10–20 s after thallium | thallium flux rate (normalised fluorescence) at 10 µM | hit rate 46% among 3,700;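 active = thallium flux rate significantly above the same plate's solvent-only control wells, beyond their mean plus 3 SD; inconclusive = the two replicate wells gave conflicting results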
KCC2 retest ouab: modulates human KCC2 on retest with ouabain; raw Tl+ flux slope (below DMSO = inhibition, above = activation) at 10 µM; hit rate 48% among 3,700; shares compounds with Cl transport mod; HEK293-KCC2, thallium flux FluoZin2 fluorescence; bidirectional: low = inhibitor, high = activator;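 active = thallium flux slope beyond 3 SD from same-plate DMSO control mean in most replicates, usually higher, sometimes lower; inconclusive = repeat tests gave conflicting results; inactive = no significant difference from controls in most replicates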;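 note: slope of initial-normalized fluorescence between seconds 10 and 20 after thallium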
HEK counter2: acts in parental HEK cells, second KCC2 counter-screen; shares compounds with Cl transport mod; HEK293 parental, thallium flux FluoZin-2 fluorescence slope; thallium flux slope at 10 µM; hit rate 33% among 3,700;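 active = thallium flux slope above the same plate's solvent-control mean plus 3 SD in both duplicate wells; inconclusive = duplicate wells that disagreed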;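 note: run without ouabain in cells lacking the KCC2 cotransporter; slope of fluorescence scaled to its starting value between 10 and 20 s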
The depositor's hits bear a star; i = inactive; u = inconclusive; x = not tested or not shown. In the library only some 4.2% were active in any assay of this set; here they are far more common.

SMILES	Ins promoter up	Rad51 HR inh	Cl transport mod	SKKanGAS inh	Autophagy HCS	WT yeast gro inh	KCC2 secondary	KCC2 bumet counter	KCC2 sec2	HEK293 Tl flux	KCC2 retest ouab	HEK counter2
COc1ccc(C(=O)On2c(-c3ccc(Br)cc3)nc3ccccc3c2=O)cc1	x	-2	5.8*	19	i	24	0.0062	u	0.039*	0.012*	u	0.022*
CCc1ccc(-c2cc(C(=O)N/N=C/c3c[nH]c4ccccc34)[nH]n2)cc1	-0.92	10	-1.1	u	i	-10	x	x	x	x	x	x
Cn1c(SCC(=O)c2ccc(-c3ccccc3)cc2)nnc1-c1ccco1	0.34	-15	-1.7	5	i	6	x	x	x	x	x	x
COc1ccc(C)cc1NC(=O)CSc1nnc2ccc(-c3ccncc3)nn12	x	x	x	-6	x	x	x	x	x	x	x	x
Clc1ccc(NCc2ccsc2)cc1	x	x	x	7	x	x	x	x	x	x	x	x
Cc1ccc(-n2c(SCC(N)=O)nc3c(oc4ccccc43)c2=O)cc1	x	x	x	2	x	x	x	x	x	x	x	x
CN1CCN(NC(=O)c2ccc(Br)s2)CC1	-0.32	x	-0.11	5	x	x	x	x	x	x	x	x
COc1ccc(-c2nc3ccc(C)cn3c2NCc2ccccc2)cc1SC1CCCCC1	x	x	x	16	x	x	x	x	x	x	x	x
COc1ccc(C(=O)C2CCCN(C(=O)c3noc4c3CCCC4)C2)c(C)c1 (centres undefined)	0.69	-14	x	-2	i	2	0.0064	0.004	0.028	u	0.017	0.01
COc1ccc(N2CC(C(=O)N3CCCC(C)C3)CC2=O)cc1 (centres undefined)	x	x	x	-4	x	x	x	x	x	x	x	x
O=C(Nc1ccon1)c1cccc(S(=O)(=O)N2CCCCCC2)c1	-0.19	9	0.35	2	i	7	x	x	x	x	x	x
CCOc1ccc(C2NC(=O)NC(C)=C2[N+](=O)[O-])cc1OC (centres undefined)	-0.13	16	0.94	6	x	x	x	x	x	x	x	x
Cc1ccc(N2C(=O)C3CC(c4ccccc4)=C4C5C=CC(C6C(=O)N(c7ccc(C)cc7C)C(=O)C56)C4C3C2=O)c(C)c1 (centres undefined)	-0.33	-8	-0.1	5	i	x	x	x	x	x	x	x
CC(=O)N1CCCc2cc(S(=O)(=O)N(C)Cc3ccccc3)ccc21	1.3	-7	-4*	13	i	-15	0.007	0.0065	0.033	0.0045	u	0.011
O=C(Oc1c(Cl)cc(Cl)c2cccnc12)c1cccs1	x	-10	3*	92*	i	60*	0.0083	0.03*	0.034	0.016*	0.035*	u
N#Cc1nc(Cc2cccc3ccccc23)oc1N1CCOCC1	-0.78	-7	-6*	-11	i	x	0.0068	0.0044	0.022*	0.0075	0.012*	0.01
O=C(CCCn1c(=O)[nH]c2cc(Cl)ccc2c1=O)NCC1CCCO1 (centres undefined)	0.2	x	8.6*	-2	i	-16	0.01	0.0064	0.031	0.0069	0.021	u
CCOc1ccc2nc(NC(=O)C(NS(=O)(=O)c3cccc4nsnc34)C(C)C)sc2c1 (centres undefined)	-0.26	1	-0.98	-3	i	3	x	x	x	x	x	x
CN(C)c1c2ccccc2nc2c(F)c(F)c(F)c(F)c12	x	-16	-0.16	2	i	20	x	x	x	x	x	x
CCOC(=O)c1c(NC(=O)c2ccccc2)sc2c1CCc1ccccc1-2	-5.2	x	1.4	12	i	14	x	x	x	x	x	x
O=C(CSc1nc2cc(C(F)(F)F)ccc2n1Cc1ccccc1)NC1CCS(=O)(=O)C1 (centres undefined)	0	1	5.2*	0	i	0	0.0074	0.0077*	0.031	0.011*	0.02	u
Cn1c(NC(=S)Nc2ccccc2)nc2ccccc21	-0.78	1	7.4*	-21	i	16	u	0.064*	0.031	0.023*	0.043*	0.014*
CCCCC(=O)Nc1cccc(NC(=O)c2cccnc2Cl)c1	0.18	x	0.79	-3	x	x	x	x	x	x	x	x
N#Cc1c(-c2ccncc2)c2c([nH]c1=S)CCCC2	1.6	-1	-1.1	-2	i	-2	x	x	x	x	x	x
CC(C)(C)NC(=O)C(=O)NNC(=O)c1cccc(F)c1	0.03	x	21*	-20	i	-11	0.006	0.025*	0.038*	0.024*	0.032*	0.026*
Cn1c(=O)c2c(nc(Cc3ccc(N)cc3)n2C)n(C)c1=O	0.07	3	0.57	-5	x	x	x	x	x	x	x	x
O=C(N/N=C/c1cn(-c2ccccc2)nc1-c1ccccc1)c1ccco1	-4	-4	0.0086	-12	i	2	x	x	x	x	x	x
CN(C)N=Nc1ccc(-c2cn(Cc3ccccc3)cn2)cc1	x	x	x	0	x	x	x	x	x	x	x	x
CCOc1ccc(N/C(=N/c2nc(C)cc(C)n2)NC(C)=O)cc1	-0.12	-46	-1.1	-3	x	x	x	x	x	x	x	x
O=C(COc1ccc(Cl)cc1)NNC(=O)c1ccccn1	x	x	4.4*	34	i	19	0.01	0.019*	0.034	0.011*	0.025	u
